Measurements taken from ChEMBL document CHEMBL1156448, “Identification of an efficacy switch region in the ghrelin receptor responsible for interchange between agonism and inverse agonism” (J Biol Chem, 2007).

Experiments:
[1] = target: T1, Growth hormone secretagogue receptor type 1 (Homo sapiens, UniProt Q92847); experiment: Displacement of [35S]MK677 from human ghrelin receptor expressed in african green monkey COS7 cells; assay type: cell-based, COS-7
Target sequence in this assay (Q92847 whole entry): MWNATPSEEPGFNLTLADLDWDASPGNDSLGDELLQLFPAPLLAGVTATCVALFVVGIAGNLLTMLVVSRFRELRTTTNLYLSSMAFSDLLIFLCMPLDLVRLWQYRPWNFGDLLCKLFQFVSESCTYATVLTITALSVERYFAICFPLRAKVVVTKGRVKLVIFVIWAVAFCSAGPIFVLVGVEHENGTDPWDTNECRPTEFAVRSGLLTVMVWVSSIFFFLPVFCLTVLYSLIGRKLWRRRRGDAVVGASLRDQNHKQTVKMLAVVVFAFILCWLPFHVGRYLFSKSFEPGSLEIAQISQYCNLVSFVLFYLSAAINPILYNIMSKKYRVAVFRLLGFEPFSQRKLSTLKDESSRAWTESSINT

[2] = target: T1, Growth hormone secretagogue receptor type 1; experiment: Inverse agonist activity at human ghrelin receptor expressed in african green monkey COS7 cells assessed as constitutively stimulated inositol phosphate accumulation; assay type: functional, cell-based, COS-7
Target sequence in this assay (Q92847 whole entry): as above

[3] = target: Growth hormone secretagogue receptor type 1 (Homo sapiens, UniProt Q92847, D99K); experiment: Agonist activity at human ghrelin receptor Asp2:20Lys(Asp99) mutant expressed in african green monkey COS7 cells assessed as inhibition of inositol phosphate accumulation; assay type: functional, cell-based, COS-7
Method in brief: (§1)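 COS-7 cells transiently transfected (calcium phosphate with chloroquine; receptor cDNA 20 μg/75 cm2, the amount giving maximal basal signaling), labelled one day later for 24 h with 5 μCi myo-[3H]inositol. Preincubated in HEPES buffer pH 7.4 with 10 mm LiCl, 30 min at 37 °C, then exposed to various peptide concentrations, 45 min at 37 °C. Inositol phosphates recovered on anion-exchange resin; duplicates; EC50 by nonlinear regression.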

[4] = target: T1, Growth hormone secretagogue receptor type 1; experiment: Agonist activity at human ghrelin receptor Asp2:20Asn(Asp99) mutant expressed in african green monkey COS7 cells assessed as inhibition of inositol phosphate accumulation; assay type: functional, cell-based; conditions: cos-7; method in brief: as §1
Target sequence in this assay (Q92847 whole entry, looked up): as the sequence (Q92847 whole entry) above

[5] = target: T1, Growth hormone secretagogue receptor type 1; experiment: Inverse agonist activity at human wild type ghrelin receptor expressed in african green monkey COS7 cells assessed as inhibition of constitutively stimulated inositol phosphate accumulation; assay type: functional, cell-based, COS-7; method in brief: as §1
Target sequence in this assay (Q92847 whole entry): as above

[6] = target: Growth hormone secretagogue receptor type 1 (Homo sapiens, UniProt Q92847, Q120A); experiment: Inverse agonist activity at human ghrelin receptor Gln3:05Ala(Gln120) mutant expressed in african green monkey COS7 cells assessed as inhibition of constitutively stimulated inositol phosphate accumulation; assay type: functional, cell-based, COS-7; method in brief: as §1
[7] = target: Growth hormone secretagogue receptor type 1 (Homo sapiens, UniProt Q92847, S123A); experiment: Inverse agonist activity at human ghrelin receptor Ser3:08Ala(Ser123) mutant expressed in african green monkey COS7 cells assessed as inhibition of constitutively stimulated inositol phosphate accumulation; assay type: functional, cell-based, COS-7; method in brief: as §1
[8] = target: Growth hormone secretagogue receptor type 1 (Homo sapiens, UniProt Q92847, E124Q); experiment: Inverse agonist activity at human ghrelin receptor Glu3:09Gln(Glu124) mutant expressed in african green monkey COS7 cells assessed as inhibition of constitutively stimulated inositol phosphate accumulation; assay type: functional, cell-based, COS-7; method in brief: as §1
[9] = target: Growth hormone secretagogue receptor type 1 (Homo sapiens, UniProt Q92847, S174A); experiment: Inverse agonist activity at human ghrelin receptor Ser4:16Ala(Ser174) mutant expressed in african green monkey COS7 cells assessed as inhibition of constitutively stimulated inositol phosphate accumulation; assay type: functional, cell-based, COS-7; method in brief: as §1
[10] = target: Growth hormone secretagogue receptor type 1 (Homo sapiens, UniProt Q92847, M213A); experiment: Inverse agonist activity at human ghrelin receptor Met5:05Ala(Met213) mutant expressed in african green monkey COS7 cells assessed as inhibition of constitutively stimulated inositol phosphate accumulation; assay type: functional, cell-based, COS-7; method in brief: as §1
[11] = target: Growth hormone secretagogue receptor type 1 (Homo sapiens, UniProt Q92847, V216A); experiment: Inverse agonist activity at human ghrelin receptor Val5:08Ala(Val216) mutant expressed in african green monkey COS7 cells assessed as inhibition of constitutively stimulated inositol phosphate accumulation; assay type: functional, cell-based, COS-7; method in brief: as §1
[12] = target: Growth hormone secretagogue receptor type 1 (Homo sapiens, UniProt Q92847, S217A); experiment: Inverse agonist activity at human ghrelin receptor Ser5:09Ala(Ser217) mutant expressed in african green monkey COS7 cells assessed as inhibition of constitutively stimulated inositol phosphate accumulation; assay type: functional, cell-based, COS-7; method in brief: as §1
[13] = target: Growth hormone secretagogue receptor type 1 (Homo sapiens, UniProt Q92847, F220A); experiment: Inverse agonist activity at human ghrelin receptor Phe5:12Ala(Phe220) mutant expressed in african green monkey COS7 cells assessed as inhibition of constitutively stimulated inositol phosphate accumulation; assay type: functional, cell-based, COS-7; method in brief: as §1
[14] = target: Growth hormone secretagogue receptor type 1 (Homo sapiens, UniProt Q92847, R283Q); experiment: Inverse agonist activity at human ghrelin receptor Arg6:20Gln(Arg283) mutant expressed in african green monkey COS7 cells assessed as inhibition of constitutively stimulated inositol phosphate accumulation; assay type: functional, cell-based, COS-7; method in brief: as §1
[15] = target: Growth hormone secretagogue receptor type 1 (Homo sapiens, UniProt Q92847, N305A); experiment: Inverse agonist activity at human ghrelin receptor Asn7:02Ala(Asn305) mutant expressed in african green monkey COS7 cells assessed as inhibition of constitutively stimulated inositol phosphate accumulation; assay type: functional, cell-based, COS-7; method in brief: as §1
[16] = target: T1, Growth hormone secretagogue receptor type 1; experiment: Inverse agonist activity at human ghrelin receptor Phe7:06Leu(Phe306) mutant expressed in african green monkey COS7 cells assessed as inhibition of constitutively stimulated inositol phosphate accumulation; assay type: functional, cell-based; conditions: cos-7; method in brief: as §1
Target sequence in this assay (Q92847 whole entry, looked up): as the sequence (Q92847 whole entry) above

[17] = target: Growth hormone secretagogue receptor type 1 (Homo sapiens, UniProt Q92847, F312A); experiment: Inverse agonist activity at human ghrelin receptor Phe7:09Ala(Phe312) mutant expressed in african green monkey COS7 cells assessed as inhibition of constitutively stimulated inositol phosphate accumulation; assay type: functional, cell-based, COS-7; method in brief: as §1
[18] = target: Growth hormone secretagogue receptor type 1 (Homo sapiens, UniProt Q92847, F119S); experiment: Agonist activity at human ghrelin receptor Phe3:04Ser(phe119) mutant expressed in african green monkey COS7 cells assessed as stimulation of constitutively stimulated inositol phosphate accumulation
[19] = target: Growth hormone secretagogue receptor type 1 (Homo sapiens, UniProt Q92847, I178A); experiment: Agonist activity at human ghrelin receptor Ile4:20Ala(Ile178) mutant expressed in african green monkey COS7 cells assessed as stimulation of constitutively stimulated inositol phosphate accumulation
Growth hormone secretagogue receptor type 1 (Homo sapiens, UniProt Q92847, I178A), sequence (Q92847 whole entry I178A): as the sequence (Q92847 whole entry) above, with I178A counted along it

Growth hormone secretagogue receptor type 1 (Homo sapiens, UniProt Q92847, S217A), sequence (Q92847 whole entry S217A): as the sequence (Q92847 whole entry) above, with S217A counted along it
Growth hormone secretagogue receptor type 1 (Homo sapiens, UniProt Q92847, E124Q), sequence (Q92847 whole entry E124Q): as the sequence (Q92847 whole entry) above, with E124Q counted along it
Growth hormone secretagogue receptor type 1 (Homo sapiens, UniProt Q92847, N305A), sequence (Q92847 whole entry N305A): as the sequence (Q92847 whole entry) above, with N305A counted along it
Growth hormone secretagogue receptor type 1 (Homo sapiens, UniProt Q92847, F119S), sequence (Q92847 whole entry F119S): as the sequence (Q92847 whole entry) above, with F119S counted along it
Growth hormone secretagogue receptor type 1 (Homo sapiens, UniProt Q92847, V216A), sequence (Q92847 whole entry V216A): as the sequence (Q92847 whole entry) above, with V216A counted along it
Growth hormone secretagogue receptor type 1 (Homo sapiens, UniProt Q92847, S174A), sequence (Q92847 whole entry S174A): as the sequence (Q92847 whole entry) above, with S174A counted along it
Growth hormone secretagogue receptor type 1 (Homo sapiens, UniProt Q92847, R283Q), sequence (Q92847 whole entry R283Q): as the sequence (Q92847 whole entry) above, with R283Q counted along it
Growth hormone secretagogue receptor type 1 (Homo sapiens, UniProt Q92847, M213A), sequence (Q92847 whole entry M213A): as the sequence (Q92847 whole entry) above, with M213A counted along it
Growth hormone secretagogue receptor type 1 (Homo sapiens, UniProt Q92847, Q120A), sequence (Q92847 whole entry Q120A): as the sequence (Q92847 whole entry) above, with Q120A counted along it
Growth hormone secretagogue receptor type 1 (Homo sapiens, UniProt Q92847, F312A), sequence (Q92847 whole entry F312A): as the sequence (Q92847 whole entry) above, with F312A counted along it
Growth hormone secretagogue receptor type 1 (Homo sapiens, UniProt Q92847, F220A), sequence (Q92847 whole entry F220A): as the sequence (Q92847 whole entry) above, with F220A counted along it
Growth hormone secretagogue receptor type 1 (Homo sapiens, UniProt Q92847, D99K), sequence (Q92847 whole entry D99K): as the sequence (Q92847 whole entry) above, with D99K counted along it
Growth hormone secretagogue receptor type 1 (Homo sapiens, UniProt Q92847, S123A), sequence (Q92847 whole entry S123A): as the sequence (Q92847 whole entry) above, with S123A counted along it

IC50 [1] [µM]	IC50 [2] [µM]	IC50 [3] [µM]	IC50 [4] [µM]	IC50 [5] [µM]	IC50 [6] [µM]	IC50 [7] [µM]	IC50 [8] [µM]	IC50 [9] [µM]	IC50 [10] [µM]	IC50 [11] [µM]	IC50 [12] [µM]	IC50 [13] [µM]	IC50 [14] [µM]	IC50 [15] [µM]	IC50 [16] [µM]	IC50 [17] [µM]	EC50 [18] [µM]	EC50 [19] [µM]	SMILES
0.53	> 1	–	–	–	–	–	–	–	–	–	–	–	–	–	–	–	–	–	CC(C)C[C@H](NC(=O)[C@H](CC(C)C)NC(=O)[C@@H](Cc1c[nH]c2ccccc12)NC(=O)[C@H](Cc1ccccc1)NC(=O)[C@H](N)Cc1c[nH]c2ccccc12)C(N)=O
0.013	0.036	> 1	> 1	0.032	> 1	0.021	> 1	0.0026	0.029	0.027	0.083	0.019	> 1	0.061	> 1	> 1	0.06	0.043	CC(C)C[C@H](NC(=O)[C@H](CC(C)C)NC(=O)[C@@H](Cc1c[nH]c2ccccc12)NC(=O)[C@H](Cc1ccccc1)NC(=O)[C@@H](Cc1c[nH]c2ccccc12)NC(=O)[C@@H](N)CCCCN)C(N)=O
